# Data taken from paper PMC7693064 (American Journal of Hematology, 2020).
# Experiments:
# [1] = Pegcetacoplan serum concentrations; format: in vivo, human; details: single-dose phase, SC 25 or 50 mg (cohorts 1 and 2)
# subjects with PNH [2] = test: Packed RBC transfusions, PHAROAH; format: in vivo, human
# In short: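 Packed RBC transfusions given to each cohort 4 subject were recorded throughout the study. […] Pegcetacoplan was given at 270 mg/d SC, and dosing could be increased with Sponsor approval.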
# PNH RBCs = format: in vivo, human
# In short: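 Whole-blood flow cytometry. RBCs were gated with FITC anti-human glycophorin A, and CD59 was detected with PE anti-CD59 to classify type II (partial) and type III (complete) deficient cells. C3 deposition was detected with biotinylated anti-human C3d plus streptavidin-APC. Matched mouse IgG isotype controls were included.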
# classical pathway = test: CH50 assay, hemolytic activity of the classical pathway, PHAROAH; format: in vivo, human; details: six subjects, first year of treatment, with eculizumab
# In short: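 Results were reported in complement activity enzyme units or U/mL, as the laboratory changed units during the study. Each value was judged against the reference range in use at that time point. Individual subject data were plotted over time.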
# alternative pathway = test: AH50 assay, hemolytic activity of the alternative pathway, PHAROAH; format: in vivo, human
# C3 = C3 (Homo sapiens, UniProt P01024); test: Serum C3 levels, PHAROAH; format: in vivo
# In short: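 Values were judged against the reference range in use at each time point. For one subject, pegcetacoplan dosing was suspended between days 29 and 56 and resumed at 180 mg/d on day 57. Individual data were plotted over time.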
# subjects with PNH [3] = test: Hemolytic markers; format: in vivo, human
# [4] = subject 12, day 421, after initial attempt to discontinue eculizumab with no increase in pegcetacoplan dosing
# C3, sequence (P01024 23-1663): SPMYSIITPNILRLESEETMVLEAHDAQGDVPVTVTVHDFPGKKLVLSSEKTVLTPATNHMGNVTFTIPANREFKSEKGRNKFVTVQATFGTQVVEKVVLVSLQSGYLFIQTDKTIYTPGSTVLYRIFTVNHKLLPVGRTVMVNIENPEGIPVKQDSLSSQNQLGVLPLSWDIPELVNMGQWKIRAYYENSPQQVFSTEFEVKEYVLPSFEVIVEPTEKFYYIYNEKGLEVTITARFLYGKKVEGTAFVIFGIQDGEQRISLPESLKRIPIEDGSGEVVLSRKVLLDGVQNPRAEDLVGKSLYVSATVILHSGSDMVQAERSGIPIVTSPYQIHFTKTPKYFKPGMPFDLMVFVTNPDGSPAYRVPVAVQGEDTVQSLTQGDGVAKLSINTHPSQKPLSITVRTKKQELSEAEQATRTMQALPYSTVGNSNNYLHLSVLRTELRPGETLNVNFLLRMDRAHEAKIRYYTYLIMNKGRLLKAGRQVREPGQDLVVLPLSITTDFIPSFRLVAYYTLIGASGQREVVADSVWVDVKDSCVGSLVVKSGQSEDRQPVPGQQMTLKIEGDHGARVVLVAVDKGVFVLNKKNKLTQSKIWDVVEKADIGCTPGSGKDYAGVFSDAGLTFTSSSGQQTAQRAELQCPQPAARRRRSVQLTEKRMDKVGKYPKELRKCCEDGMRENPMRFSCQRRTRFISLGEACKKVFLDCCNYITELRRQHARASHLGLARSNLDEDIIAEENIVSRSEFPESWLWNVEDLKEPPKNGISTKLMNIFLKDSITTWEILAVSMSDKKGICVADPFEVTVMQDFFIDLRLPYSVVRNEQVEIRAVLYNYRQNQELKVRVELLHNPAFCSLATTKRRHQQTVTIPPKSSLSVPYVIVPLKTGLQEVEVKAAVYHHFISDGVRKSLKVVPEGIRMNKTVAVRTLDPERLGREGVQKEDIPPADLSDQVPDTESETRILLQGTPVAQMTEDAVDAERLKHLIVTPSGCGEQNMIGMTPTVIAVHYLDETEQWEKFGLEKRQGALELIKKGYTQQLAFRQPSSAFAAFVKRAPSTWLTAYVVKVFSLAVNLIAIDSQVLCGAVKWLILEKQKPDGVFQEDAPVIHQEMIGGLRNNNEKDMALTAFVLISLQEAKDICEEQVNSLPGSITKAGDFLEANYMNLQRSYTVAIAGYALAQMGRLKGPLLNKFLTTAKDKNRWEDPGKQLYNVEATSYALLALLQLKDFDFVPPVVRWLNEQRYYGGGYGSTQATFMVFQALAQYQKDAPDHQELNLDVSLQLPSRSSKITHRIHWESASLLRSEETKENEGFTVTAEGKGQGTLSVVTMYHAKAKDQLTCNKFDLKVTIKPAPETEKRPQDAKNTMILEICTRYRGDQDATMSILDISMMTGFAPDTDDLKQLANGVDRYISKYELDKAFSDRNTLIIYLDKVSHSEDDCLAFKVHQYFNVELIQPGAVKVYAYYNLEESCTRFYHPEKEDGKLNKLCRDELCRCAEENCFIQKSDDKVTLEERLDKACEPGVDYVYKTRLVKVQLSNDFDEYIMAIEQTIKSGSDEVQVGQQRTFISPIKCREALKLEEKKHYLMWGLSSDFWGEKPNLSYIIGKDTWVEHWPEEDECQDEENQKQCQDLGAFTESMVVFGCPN
substance,measurement,setting,value
pegcetacoplan,Time of peak serum concentration,[1],a week after dosing
same,Transfusion avoidance,subjects with PNH [2]; four subjects who completed the study,achieved in all four subjects
same,Packed RBC transfusions received during the study,"subjects with PNH [2]; subject 9, seven given before steady state or after pegcetacoplan was suspended",nine
same,Deposition of C3 fragments on the surface of type II and III RBCs,PNH RBCs; all subjects in cohort 4,decrease
same,Type II and III cells as a proportion of the clonal distribution of total RBCs,"PNH RBCs; five subjects, by day 85",> 90%
same,Effect on CH50,classical pathway,No significant effect
same,AH50 levels,alternative pathway; after eculizumab discontinuation,increased following eculizumab discontinuation
same,Subjects with AH50 levels within the 77-159 U/mL reference range,"alternative pathway; last evaluation time point, four subjects who completed the study",two of the four
same,"Serum C3 levels, change",C3; all subjects in cohort 4,increase
same,Serum C3 level,"C3; subject 11, day 29",415 mg/dL
same,Serum C3 level,"C3; subject 11, day 57, after suspension of pegcetacoplan dosing",107 mg/dL
same,Subjects with hemoglobin levels within reference range 11.1-15.9 g/dL,"subjects with PNH [3]; after 2 years of treatment, four remaining subjects",three of the four
same,"Reticulocyte count, change during the study",subjects with PNH [3]; cohort 4,reductions were observed in all subjects
same,"Total bilirubin levels, change during the study",subjects with PNH [3]; cohort 4,Decreases in total bilirubin levels were observed in all subjects
same,Hemoglobin levels,"subjects with PNH [3]; cohort 4, all six subjects",increased in all subjects by day 29
same,LDH levels during treatment,"subjects with PNH [3]; cohort 4, with some fluctuations",remained stable
same,LDH level,subjects with PNH [3]; [4],1571 U/L
same,Total bilirubin level,subjects with PNH [3]; [4],2.3 mg/dL
